Experimental data taken from PubChem BioAssay.
Activity calls are given as the source filed them.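 The calls were made as follows, unless noted: active = inhibition at or above 50% relative to wild type and mutant plate controls; inactive = inhibition below 50%.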

Columns and labels:
[1] = inhibitors of TNFa-induced NFkB p65 translocation, primary screen, imaging, HUVEC, MLSMR starter and 10KST1 sets (AID 438;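 active = inhibition above 20% together with a positive visual image hit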;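 also: compound added about 3h40 before a 20 min TNFalpha stimulation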;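 as to inhibition: signal is the nuclear over cytoplasmic p65 intensity ratio per well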); conditions: HUVEC TNFa-induced p65 nuclear translocation; cell count: measured here: nuclei count (cytotoxicity indicator), at 2.08 µM; inhibition: at 2 µM, stronger effect = higher value, 0% TNFa-plus-vehicle, 100% no-TNFa wells
[2] = endothelial E-selectin expression blockers – imaging, HUVEC, immunofluorescence, MLSMR starter and 10KST1 sets, primary screen (AID 487;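 active = visually confirmed hit in the image check and inhibition above 20%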;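 as to inhibition: signal is fraction of cell area covered by stained E-selectin grains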;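 as to nuclei count: 100% = median nuclei count of all wells on the same plate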); conditions: HUVEC TNFalpha-induced E-selectin immunofluorescence imaging, at 2 µM; inhibition: stronger effect = higher value; nuclei count: measured here: cell number, toxicity
[3] = Primary imaging screen for DUSP6 inhibitors that restore phospho-Erk in transfected HeLa cells, chemical complementation (AID 609;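 active = compounds giving at least 50% inhibition in the cell-based MKP-3 phosphatase rescue imaging test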;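 as to inhibition: phospho-Erk level distribution per well compared with pooled transfected vehicle control wells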); conditions: HeLa MKP-3 transfected, phospho-Erk imaging KS statistic, at 10 µM, cells stimulated with TPA for 15 min
[4] = target: Dual specificity protein phosphatase 6 (Homo sapiens) (UniProt Q16828); assay: as above; conditions: HeLa MKP-3 transfected, phospho-Erk imaging KS statistic; at 10 µM; stronger effect = higher value; cells stimulated with TPA for 15 min
[5] = target: Voltage-gated potassium channel subunit beta-2 (Rattus norvegicus) (UniProt P62483); assay: inhibitors of rat Kvbeta2 reductase activity – biochemical, NADPH fluorescence, primary screen (AID 622;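 active = fluorescence slope higher than the sample average by over 3 SD, cut at about -0.22 in these data, passing the limit was not always enough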;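 also: slope of raw intensity against log time taken from 70 to 1610 s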); conditions: recombinant KvBeta, 4-cyanobenzaldehyde reduction, at 10 µM, stronger effect = higher value
[6] = target: Voltage-gated potassium channel subunit beta-2 (Rattus norvegicus) (UniProt P62483); assay: enhancers of rat Kvbeta2 NADPH turnover – biochemical, NADPH fluorescence, primary screen (AID 623;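 active = NADPH fluorescence slope more negative than the mean of all samples by about 3 SD, 99.7% confidence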;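 also: fluorescence intensity change per second fitted from 20 to 320 s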); conditions: Recombinant KvBeta, NADPH fluorescence decrease slope, 10 min; at 10 µM; stronger effect = lower value
[7] = target: Alpha-2C adrenergic receptor (Homo sapiens) (UniProt P18825); assay: compounds altering alpha2C-coupled GIRK flux – cell-based, HEK293 alpha2C/GIRK1/2, thallium flux, primary screen (AID 624;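 active = fluorescence slope after compound addition differing from the mean of all screened samples at 99.7% confidence, in either direction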;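 also: slope of fluorescence ratio to pre-addition baseline per second over 15 to 24 s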); conditions: thallium flux BTC fluorescence, at 10 µM, actives lie on both sides
[8] = inhibitors of larval lipid processing in zebrafish, primary screen, whole organism, PED6 fluorescence, gall bladder and intestine (AID 686;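 active = a full or partial loss of lipid-probe fluorescence in the fish gall bladder, intestine or both, judged by eye; inactive = no fluorescence loss, or compound toxic to the fish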;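 also: larvae 5 to 7 days old with five fish per well; signal comes from phospholipase A2 cleavage of quenched PED6 carried via bile; overnight exposure to compound and PED6 before scoring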); conditions: Zebrafish larvae PED6 lipid processing, fluorescence scoring; screened at 20 µM (by protocol)
How it was run: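 system = live zebrafish larvae aged 5-7 days, whole organism | probe or stimulus = ingested quenched lipid PED6 at 100 nM | doses = 20 µM single dose | timing = overnight exposure | detection = fluorescence microscopy with visual scoring of gall bladder and intestine | read-out = visual per-well fluorescence inhibition score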

[9] = loss of swimming-algae plug formation – whole organism, Chlamydomonas reinhardtii, WT vs cilia-less mutant, absorbance, 96-well, primary screen (AID 463189); conditions: Chlamydomonas reinhardtii gravitaxis, OD600 absorbance, 2 days; at 10 µM; stronger effect = higher value;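 also: 0% = wild type cc124 cells in DMSO and 100% = ciliumless bld1 mutant cells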
[10] = measured here: cell density z-score
[11] = measured here: nuclear c-Myc green intensity z-score
[12] = measured here: nuclear pErk red intensity z-score, stronger effect = higher value

Dual specificity protein phosphatase 6 (Homo sapiens), sequence (Q16828 whole entry, looked up): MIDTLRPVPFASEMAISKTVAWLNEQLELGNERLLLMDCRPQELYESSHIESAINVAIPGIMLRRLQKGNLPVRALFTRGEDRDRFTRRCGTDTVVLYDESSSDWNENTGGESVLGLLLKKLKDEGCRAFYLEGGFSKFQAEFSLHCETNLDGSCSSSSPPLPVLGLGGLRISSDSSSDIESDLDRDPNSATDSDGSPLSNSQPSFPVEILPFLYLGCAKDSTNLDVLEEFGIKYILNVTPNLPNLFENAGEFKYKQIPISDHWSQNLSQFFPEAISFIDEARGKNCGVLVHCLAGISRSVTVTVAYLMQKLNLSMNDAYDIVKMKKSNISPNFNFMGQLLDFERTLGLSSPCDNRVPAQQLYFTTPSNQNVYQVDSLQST
Alpha-2C adrenergic receptor (Homo sapiens), sequence (P18825 whole entry, looked up): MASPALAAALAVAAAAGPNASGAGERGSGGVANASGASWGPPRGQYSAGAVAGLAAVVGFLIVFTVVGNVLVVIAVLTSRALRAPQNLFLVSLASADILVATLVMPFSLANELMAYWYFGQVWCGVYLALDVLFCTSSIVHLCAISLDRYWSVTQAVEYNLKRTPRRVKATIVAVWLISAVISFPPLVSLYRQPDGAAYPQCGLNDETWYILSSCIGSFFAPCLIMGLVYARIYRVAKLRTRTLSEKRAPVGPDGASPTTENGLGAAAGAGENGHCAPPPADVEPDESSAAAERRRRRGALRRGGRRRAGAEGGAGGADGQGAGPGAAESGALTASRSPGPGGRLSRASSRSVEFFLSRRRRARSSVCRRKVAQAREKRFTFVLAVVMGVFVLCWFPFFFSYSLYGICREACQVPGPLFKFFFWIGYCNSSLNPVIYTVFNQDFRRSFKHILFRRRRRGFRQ
Voltage-gated potassium channel subunit beta-2 (Rattus norvegicus), sequence (P62483 whole entry, looked up): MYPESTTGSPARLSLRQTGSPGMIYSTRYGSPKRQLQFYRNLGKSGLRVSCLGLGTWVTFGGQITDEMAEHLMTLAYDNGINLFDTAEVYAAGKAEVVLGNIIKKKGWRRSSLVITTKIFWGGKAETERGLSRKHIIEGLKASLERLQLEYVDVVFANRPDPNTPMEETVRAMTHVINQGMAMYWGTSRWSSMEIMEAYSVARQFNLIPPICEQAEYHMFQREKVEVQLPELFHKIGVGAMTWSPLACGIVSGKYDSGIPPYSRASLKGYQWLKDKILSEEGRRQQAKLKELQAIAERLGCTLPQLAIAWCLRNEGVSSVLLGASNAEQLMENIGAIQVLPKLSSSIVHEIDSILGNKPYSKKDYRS

| Structure (SMILES) | cell count [1] | inhibition [1] | inhibition [2] | nuclei count [2] [%] | z-score [3, 10] | z-score [3, 11] | z-score [3, 12] | inhibition [4] | fluorescence slope [5] | NADPH fluorescence slope [6] | slope [7] | outcome [8] | inhibition [9] |
| --- | --- | --- | --- | --- | --- | --- | --- | --- | --- | --- | --- | --- | --- |
| COc1cccc(-c2nc(N3CCC(C)CC3)c3ccccc3n2)c1O | 573 | -3.3% (inactive) | 48.3% (inactive) | 120 | 0.534 | -0.819 | 1.15 | -12.3% (inactive) | -0.409 (inactive) | -3.4e-05 (inactive) | 0.00378 (inactive) | inactive | 9.22% (inactive) |
| COc1ccccc1-c1nn2c(-c3ccco3)nnc2s1 | 544 | -2.9% (inactive) | -39.4% (inactive) | 162 | 0.365 | -0.311 | -0.198 | -2.47% (inactive) | -0.42 (inactive) | -8.7e-05 (inactive) | 0.00698 (inactive) | inactive | 10.9% (inactive) |
| COc1ccc(/C(O)=C2/C(=O)C(=O)N(CCCN(C)C)C2c2ccccc2)cc1OC (centres undefined) | 346 | -14.7% (inactive) | -317% (inactive) | 131 | -0.204 | -0.251 | 0.0495 | 9.39% (inactive) | -0.386 (inactive) | -3.5e-05 (inactive) | 0.00558 (inactive) | inactive | -0.889% (inactive) |
| CC(Sc1nc(N2CCCCC2)c2c(c1C#N)CCCC2)C(=O)O (centres undefined) | 624 | 4.5% (inactive) | -96.1% (inactive) | 161 | -0.692 | 0.635 | -1.09 | 9.82% (inactive) | -0.301 (inactive) | 1.2e-06 (inactive) | 0.00467 (inactive) | inactive | -8.39% (inactive) |
| Cc1csc2nc(CSc3nc4ccccc4o3)cn12 | 402 | -8.4% (inactive) | -53.8% (inactive) | 108 | 0.0403 | 1.14 | -0.0493 | 3.56% (inactive) | -0.545 (inactive) | -5.7e-05 (inactive) | 0.00434 (inactive) | inactive | 5.29% (inactive) |
| COc1cc(C)nc(N(C)S(=O)(=O)c2ccccc2Cl)n1 | 587 | -9% (inactive) | 26.6% (inactive) | 175 | 1.16 | 0.469 | -0.133 | 9.82% (inactive) | -0.36 (inactive) | 3.2e-06 (inactive) | 0.00436 (inactive) | inactive | -1.55% (inactive) |
| N#Cc1c(NC(=O)CCC(=O)O)sc2c1CCCC2 | 715 | -11.6% (inactive) | -10.3% (inactive) | 186 | -1.16 | 1.41 | -1.22 | -7.28% (inactive) | -0.388 (inactive) | -5e-05 (inactive) | 0.00575 (inactive) | inactive | -7.91% (inactive) |
| COC(=O)c1ccccc1N1C(=O)[C@@H]2C(c3ccc(Br)cc3)=NO[C@@H]2C1=O | 269 | -12.6% (inactive) | 0.3% (inactive) | 89.9 | -0.914 | 2.06 | -1.22 | 1.75% (inactive) | -0.458 (inactive) | -7.9e-05 (inactive) | 0.00516 (inactive) | inactive | -19.6% (inactive) |
| COc1cc(C)nc(Oc2ccc(OCCOc3ccc(C)cc3)nn2)n1 | 440 | -2.4% (inactive) | -191% (inactive) | 163 | 0.149 | -0.102 | 0.972 | 2.46% (inactive) | -0.415 (inactive) | -3.1e-05 (inactive) | 0.00505 (inactive) | inactive | 3.2% (inactive) |
| CN(C)CC(O)COc1ccc(C(C)(C)c2ccc(OCC(O)CN(C)C)cc2)cc1 (centres undefined) | 459 | 2.6% (inactive) | -216% (inactive) | 154 | -1.06 | 1.22 | 0.592 | -5.62% (inactive) | -0.397 (inactive) | -3.1e-05 (inactive) | 0.0054 (inactive) | inactive | -19.9% (inactive) |
| CSc1nc(N)c(C#N)c(-c2ccccc2Cl)c1C#N | 361 | -5.2% (inactive) | 16.8% (inactive) | 95 | -2.2 | 1.67 | -0.0312 | -2.07% (inactive) | -0.456 (inactive) | -0.000311 (inactive) | 0.00479 (inactive) | inactive | -18.7% (inactive) |
| Cc1ccc(N(CC(=O)O)C2SC(=O)NC2=O)cc1 (centres undefined) | 529 | -12.4% (inactive) | -72.5% (inactive) | 142 | 0.0556 | 0.578 | -1.85 | 18.2% (inactive) | -0.507 (inactive) | -2.2e-05 (inactive) | 0.00492 (inactive) | inactive | 31.2% (inactive) |
| COCc1[nH]nc2c1C(c1cccc(OC)c1)C(C#N)=C(N)O2 (centres undefined) | 637 | -2.3% (inactive) | -17.7% (inactive) | 174 | 0.403 | -0.811 | -1.74 | -2.29% (inactive) | -0.403 (inactive) | -3.7e-05 (inactive) | 0.00513 (inactive) | inactive | 2.83% (inactive) |
